Source: PubChem BioAssay
ZTA DNA inh = counter-screen for EBNA-1 inhibitors: inhibitors of Epstein-Barr virus ZTA; AID 2234; 0.15% of 320,000 active; P03206; inhibition, % at 11 µM; ZTA-DNA binding, fluorescence polarization; in the data active = inhibition above about 33%
Target sequence (P03206 whole entry, looked up): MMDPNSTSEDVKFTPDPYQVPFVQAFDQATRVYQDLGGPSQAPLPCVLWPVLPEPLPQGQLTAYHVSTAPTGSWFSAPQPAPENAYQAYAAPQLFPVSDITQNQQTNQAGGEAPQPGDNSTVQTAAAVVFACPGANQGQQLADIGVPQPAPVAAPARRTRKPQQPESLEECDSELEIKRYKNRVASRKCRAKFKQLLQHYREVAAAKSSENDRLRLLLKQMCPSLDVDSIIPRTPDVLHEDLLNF
PfM18AAP inh = PfM18AAP inhibitors, malaria aminopeptidase, primary screen, biochemical, QFRET, recombinant enzyme; AID 1822, 2009; M18 aspartyl aminopeptidase (Plasmodium falciparum 3D7); inhibition, % at 7.35 µM; 1.2% of 290,000 active; H-Glu-NHMec fluorogenic cleavage;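 active = inhibition above the campaign mean inhibition over all tested compounds plus 3 SD, cut at about 28% in these data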
EBNA-1 inh = EBNA-1 DNA-binding inhibitors, primary screen, biochemical, fluorescence polarization; inhibition, % at 14.8 µM; 0.34% of 300,000 active; AID 1950, 2009; in the data active = inhibition above about 28%
HCV core dimer = inhibitors of HCV core protein dimerization, primary screen, biochemical, TR-FRET, high-throughput; inhibition, % at 5 µM; AID 1899, 2009; TR-FRET GST/Flag-core106 dimerization, 1536-well; 0.33% of 300,000 active;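 active = inhibition above the mean of all tested compounds plus 3 SD, set per screening campaign, cut at about 45% in these data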
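System: GST-tagged and Flag-tagged HCV core protein residues 1-106 / Input: core106 proteins, GST 13.5 nM and Flag 17 nM / Buffer or medium: KF-containing HEPES buffer, pH 7.45, DTT, CHAPS, BSA / Probe or stimulus: Eu-anti-GST and XL665-anti-Flag labelled anti-tag antibodies / Schedule: 4 h, 22.5 °C incubation / Technique: TR-FRET 671 and 617 nm emission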
NS3 helicase inh = inhibitors of HCV NS3 helicase, primary screen, biochemical, Cy5 molecular beacon fluorescence; NS3 helicase DNA unwinding; inhibition, % at 10.9 µM; 0.56% of 290,000 active;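 active = inhibition above the mean of all tested compounds plus 3 SD, set per campaign, cut at about 35% in these data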
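Assay system – hepatitis C virus NS3 helicase domain fragment enzyme · Buffer or medium – MOPS pH 6.5, MgCl2, DTT, Tween20, BSA · Reagent – Cy5/quencher beacon DNA duplex and ATP to start · Compound – single 10.9 µM dose · Timing – 1 h at 25 °C · Technique – Cy5 beacon fluorescence read at start and 1 h · Measure – % inhibition of unwinding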
ALR H2O2 inh = inhibitors of human ALR sulfhydryl oxidase, primary screen, biochemical, H2O2 detection, HRP-luminol luminescence, single point; FAD-linked sulfhydryl oxidase ALR (Homo sapiens), P55789; purified ALR, DTT oxidation; inhibition, % (no concentration beside the values); 3.8% of 290,000 active; AID 485317, 2010;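 active = mean replicate inhibition above about 79%, with every replicate also reaching it, limit read from the data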
Target sequence (P55789 whole entry, looked up): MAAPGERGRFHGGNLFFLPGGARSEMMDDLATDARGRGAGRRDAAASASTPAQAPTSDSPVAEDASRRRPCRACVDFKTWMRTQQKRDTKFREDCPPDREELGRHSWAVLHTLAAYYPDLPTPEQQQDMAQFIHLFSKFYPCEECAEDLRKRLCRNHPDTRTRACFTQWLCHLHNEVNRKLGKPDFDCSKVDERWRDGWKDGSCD
Hits are given with their value; - = inactive; . = not tested or not shown. The list is not random: actives were taken first. Their share in the collection is about 5.2%.

SMILES	ZTA DNA inh	PfM18AAP inh	EBNA-1 inh	HCV core dimer	NS3 helicase inh	ALR H2O2 inh
N#Cc1ccc(NC(=O)COC(=O)CCc2nc3ccccc3c(=O)[nH]2)cc1	-	-	-	-	-	.
C=CCN(C(=O)CSc1nc2c(sc3ccccc32)c(=O)n1CCN(CC)CC)c1ccccc1	-	-	-	-	-	.
COC(=O)c1ccc(COc2cccc(C)c2C)cc1	-	-	-	-	-	-
CN(C)CCNC(=O)C(=O)NCC(c1ccc2c(c1)OCO2)N1CCN(c2ccc(F)cc2)CC1 (stereo not drawn)	-	-	-	-	-	99
Cc1cc(NC(=O)CSc2nccn2-c2ccc(Cl)cc2)no1	-	-	-	-	-	99
COc1ccccc1NC(=O)CC1C(=O)Nc2ccccc2N1C(=O)c1ccccc1 (stereo not drawn)	-	-	-	-	-	-
Cn1cnnc1SCC(=O)c1cc2ccccc2o1	-	-	-	-	-	88
CSc1cccc(NC(=O)c2nnn(CC(=O)Nc3cc(C)cc(C)c3)c2N)c1	-	-	-	-	-	-
N#Cc1cc(N)ccc1-n1cccc1	-	-	-	-	-	-
Cc1[nH]n(-c2nc(-c3cccc([N+](=O)[O-])c3)cs2)c(=O)c1C	-	-	-	-	-	97
CCOC(=O)C1(Cc2ccccc2C)CCCN(C(=O)c2ccoc2)C1 (stereo not drawn)	-	-	-	-	-	-
CN(C)C(CNC(C(=O)Nc1ccc(F)cc1)c1ccccc1)c1ccccc1 (stereo not drawn)	-	-	-	-	-	-
CN1C=CC=C/C1=C1\SC(=S)N(C2CCCCC2)C1=O	-	-	-	-	-	99
COCCN1CC(C(=O)N2CCC(Oc3ccccc3OC)CC2)CCC1=O (stereo not drawn)	-	-	-	-	-	-
CN(Cc1ccc(Cl)c(Cl)c1)C(=O)C1CSC2(C)CCC(=O)N12 (stereo not drawn)	-	.	.	.	.	-
CCc1nc(Nc2ccccc2)c2oc3ccccc3c2n1	-	-	-	-	-	-
N=C1/C(=C/c2ccc(OC(=O)c3ccco3)cc2)C(=O)N=C2SC=CN12	-	-	-	-	-	98
Cc1ncc(CN2CCCC(C(=O)Nc3ccc(-c4cccc(F)c4)cc3)C2)n1C (stereo not drawn)	-	-	-	-	-	-
CC1(C)CC(=O)C(=Cc2cn(CCC#N)nc2-c2ccc(Cl)cc2)C(=O)C1	-	-	-	-	-	-
COc1cn(-c2ccccc2)nc1C(=O)OCC(=O)Nc1ccc(C)c(C)c1	-	.	.	.	.	-
Cc1ccc(N(CC2=NCCN2)c2cccc(O)c2)cc1	-	-	-	-	-	98
Cc1ccccc1N=C1NC(=O)/C(=C/c2cccn2-c2cccc(C(=O)O)c2)S1	.	-	.	.	-	.
O=C(c1ccc(-c2ccccc2)cc1)C1CCCN(Cc2ccncc2)C1 (stereo not drawn)	-	-	-	-	-	-
CC(C)Cc1c(O)nc(SCC(=O)Nc2ccc3c(c2)CCC3)[nH]c1=O	-	-	-	-	-	99
Cc1cc(C(=O)NNc2ccccc2F)no1	-	-	-	-	-	99
SMILES	ZTA DNA inh	PfM18AAP inh	EBNA-1 inh	HCV core dimer	NS3 helicase inh	ALR H2O2 inh
CCOC(=O)N1CCC(N2Cc3cccc(C(=O)NCc4ccc(OC)cc4)c3C2=O)CC1	-	-	-	-	-	-
CCCC(=O)n1nc(-c2ccc(C)cc2)nc1NCc1ccco1	-	-	-	-	-	89.6
Cc1ccccc1-c1nc(CS(=O)CC(=O)NC2CC2)c(C)o1 (stereo not drawn)	-	-	-	-	-	99
Cc1nc2ccccc2n1CCc1nc2c3ccccc3nc(=S)n2[nH]1	-	-	-	-	-	92
Nc1nc(-c2ccc3c(c2)OCCO3)cs1	-	-	-	-	-	98.6
Cc1oc(-c2ccccc2Cl)nc1CS(=O)CC(=O)NCc1ccc2c(c1)OCO2 (stereo not drawn)	-	-	-	-	-	82
Cc1ccc(CSCC(=O)Nc2ccc(N3CCOCC3)cc2N2CCOCC2)cc1	-	.	-	-	.	98
Cc1ccc(-c2nc(CS(=O)CC(=O)NCc3ccco3)c(C)o2)cc1 (stereo not drawn)	-	-	-	-	-	99
COc1ccc(S(=O)(=O)N2CCOCC2)cc1NC(=O)c1cccc(-n2cccc2)c1	-	.	-	65	.	-
O=c1cc(CN2CCN(c3ccc(O)cc3)CC2)nc2scc(-c3ccccc3)n12	-	-	-	-	-	94
COc1cc(/C=N/NC(=O)c2cccc(S(=O)(=O)N3CCCC3)c2)cc(OC)c1O	-	.	-	-	.	99
Cc1cc(C)n2nc(-c3ccccc3)c(-c3ccccc3)c2n1	-	-	-	-	-	.
Cc1cnc(C(=O)NNC(=O)c2ccc(Br)cc2)cn1	-	.	-	-	.	-
CCn1c(CNc2ccc(F)cc2)nnc1SCCN1CCCCC1	-	-	-	-	-	98
CCC(Sc1nc(C)cc(=O)[nH]1)C(=O)Nc1nc(-c2ccccc2)cs1 (stereo not drawn)	-	-	-	-	-	-
CCOc1ccc(C(=O)NCc2ccc3c(c2)OCO3)cc1	-	-	-	-	-	-
CCn1cc(C(=O)NC(=S)Nc2ccccc2Br)cn1	-	-	-	-	-	-
O=c1oc2ccccc2n1CSC1=NCCS1	-	-	-	-	-	99
Fc1ccc2c(c1)/C(=N/Nc1ccccn1)CCS2	-	-	-	-	-	99
Cc1[nH]oc(=O)c1N=Nc1c(Cl)cccc1Cl	-	-	-	-	-	92
Cc1ccccc1N/N=C/c1ccc(C#N)cc1	-	-	-	-	-	-
Cc1ccc(NC(=O)CSc2nc(NS(=O)(=O)c3ccccc3)cc(=O)[nH]2)cc1	-	-	-	-	-	98
O=C(O)c1ccc(/C=N/NC(=O)c2ccc3c(c2)OCCO3)cc1	-	-	-	-	-	-
CC(=O)NNC(=O)CSc1nnc(-c2ccccc2)c(-c2ccccc2)n1	-	-	-	-	-	83.0
O=C(CNC(=O)c1cccs1)N/N=C/c1ccc(O)cc1O	-	-	-	-	-	-
SMILES	ZTA DNA inh	PfM18AAP inh	EBNA-1 inh	HCV core dimer	NS3 helicase inh	ALR H2O2 inh
Cc1ccc(S(=O)(=O)NNC(=O)c2cccnc2)cc1	-	-	-	-	-	-
NNc1ncnc2scc(-c3ccc(Cl)cc3)c12	-	-	-	-	-	-
Nc1cc(=O)[nH]c(SCC(=O)Nc2ccc(S(=O)(=O)N3CCOCC3)cc2)n1	-	-	-	-	-	-
CC1(C)CC(=O)C=C(Nc2ccccc2N)C1	-	-	-	-	-	99
O=C(c1ccc(S(=O)(=O)Nc2ccccc2F)cc1)N1CCN(c2ccccc2O)CC1	-	.	-	-	.	-
Cc1ccc(-n2c(SCC(=O)N/N=C/c3c(C)nn(-c4ccccc4)c3C)nc3ccccc3c2=O)cc1	-	-	-	-	-	-
COc1cc(NS(=O)(=O)c2ccc(Nc3nc(-c4ccccc4)cs3)cc2)nc(OC)n1	-	-	-	-	-	96
